Converted amounts (≈) assume the structure as drawn.
Columns and labels:
[1] = tested on: Micrococcus luteus; assay: Antibacterial activity against Micrococcus luteus IFO 3232 assessed as growth inhibition at 100 ug/disc after 24 hrs by agar disc-diffusion method; format: functional
In short: (§1)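 Agar disc-diffusion on Mueller-Hinton agar. Sterile 8 mm filter-paper discs carrying 100 µg of agent were laid on the seeded agar. Plates were incubated at 37 °C, and growth-inhibition zone diameters were read after 24 h for bacteria.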

[2] = tested on: Bacillus subtilis; assay: Antibacterial activity against Bacillus subtilis IFO 3007 after 24 hrs by two fold dilution method; format: functional
[3] = tested on: Pseudomonas aeruginosa; assay: Antibacterial activity against Pseudomonas aeruginosa IFO 3448 after 24 hrs by two fold dilution method; format: functional
[4] = tested on: Staphylococcus aureus; assay: Antibacterial activity against Staphylococcus aureus IFO 3060 assessed as growth inhibition at 100 ug/disc after 24 hrs by agar disc-diffusion method; format: functional; in short: as §1
[5] = tested on: Micrococcus luteus; assay: Antibacterial activity against Micrococcus luteus IFO 3232 after 24 hrs by two fold dilution method; format: functional
[6] = tested on: Bacillus subtilis; assay: Antibacterial activity against Bacillus subtilis IFO 3007 assessed as growth inhibition at 100 ug/disc after 24 hrs by agar disc-diffusion method; format: functional; in short: as §1
[7] = tested on: Escherichia coli; details: IFO 3301, 100 ug/disc
[8] = tested on: Staphylococcus aureus; assay: Antibacterial activity against Staphylococcus aureus IFO 3060 after 24 hrs by two fold dilution method; format: functional
[9] = tested on: Pseudomonas aeruginosa; assay: Antibacterial activity against Pseudomonas aeruginosa IFO 3448 assessed as growth inhibition at 100 ug/disc after 24 hrs by agar disc-diffusion method; format: functional; in short: as §1
[10] = tested on: Pseudomonas aeruginosa; assay: Antibacterial activity against Pseudomonas aeruginosa IFO 3448 assessed as growth inhibition at 200 ug/disc after 24 hrs by agar disc-diffusion method; format: functional; details: IFO 3448, 24 h, read-out: DIZ
[11] = tested on: Bacillus subtilis; assay: Antibacterial activity against Bacillus subtilis IFO 3007 assessed as growth inhibition at 200 ug/disc after 24 hrs by agar disc-diffusion method; format: functional; details: IFO 3007, 24 h, read-out: DIZ
[12] = tested on: Escherichia coli; assay: Antibacterial activity against Escherichia coli IFO 3301 assessed as growth inhibition at 200 ug/disc after 24 hrs by agar disc-diffusion method; format: functional; details: IFO 3301, 24 h, read-out: DIZ
[13] = tested on: Escherichia coli; assay: microbe, parasite or virus in culture; details: IFO 3301, 24 h
[14] = tested on: Staphylococcus aureus; assay: Antibacterial activity against Staphylococcus aureus IFO 3060 assessed as growth inhibition at 200 ug/disc after 24 hrs by agar disc-diffusion method; format: functional; details: IFO 3060, 24 h, read-out: DIZ
[15] = tested on: Candida albicans; assay: Antifungal activity against Candida albicans IFO 0583 assessed as growth inhibition at 200 ug/disc after 48 hrs by agar disc-diffusion method; format: functional; details: IFO 0583, 48 h, read-out: DIZ
[16] = tested on: Micrococcus luteus; assay: Antibacterial activity against Micrococcus luteus IFO 3232 assessed as growth inhibition at 200 ug/disc after 24 hrs by agar disc-diffusion method; format: functional; details: IFO 3232, 24 h, read-out: DIZ
[17] = tested on: Escherichia coli; assay: microbe, parasite or virus in culture; details: IFO 3301, 24 h, read-out: DIZ
[18] = tested on: Candida albicans; assay: Antifungal activity against Candida albicans IFO 0583 assessed as growth inhibition at 100 ug/disc after 48 hrs by agar disc-diffusion method; format: functional; details: IFO 0583, 48 h, read-out: DIZ
[19] = tested on: Candida albicans; assay: Antifungal activity against Candida albicans IFO 0583 after 24 hrs by two fold dilution method; format: functional; details: IFO 0583, 24 h

Row | Compound | zone of inhibition at 200 µg/disc [10] | zone of inhibition at 200 µg/disc [11] | zone of inhibition at 200 µg/disc [12] | MIC [13] | MIC ([2]; IFO 3007, 24 h) | MIC ([3]; IFO 3448, 24 h) | MIC ([5]; IFO 3232, 24 h) | zone of inhibition at 200 µg/disc [14] | MIC ([8]; IFO 3060, 24 h) | zone of inhibition at 200 µg/disc [15] | zone of inhibition at 200 µg/disc [16] | also measured
1 | GENTAMICIN |  |  |  |  |  |  |  |  |  |  |  | inhibition zone (IZ) [1]: 18 mm; MIC [2]: 2 µg/mL; MIC [3]: 1 µg/mL; inhibition zone (IZ) [4]: 26 mm; MIC [5]: 2 µg/mL; inhibition zone (IZ) [6]: 25 mm; IZ [7]: 20 mm; MIC [8]: 2 µg/mL; inhibition zone (IZ) [9]: 19 mm
2 | Cn1c(C23CC4CC(CC(C4)C2)C3)nn(CN2CCN(c3cccc(C(F)(F)F)c3)CC2)c1=S | 21 mm | 33 mm | 19 mm | 16 µg/mL (≈ 32.5 µM) | 0.5 µg/mL (≈ 1.02 µM) | 8 µg/mL (≈ 16.3 µM) | 4 µg/mL (≈ 8.14 µM) | 30 mm | 0.5 µg/mL (≈ 1.02 µM) | < 10 mm | 28 mm | 
3 | CC1(C)S[C@@H]2[C@H](NC(=O)[C@H](N)c3ccccc3)C(=O)N2[C@H]1C(=O)O [AMPICILLIN] |  |  |  |  | 0.5 µg/mL (≈ 1.43 µM) | 2 µg/mL (≈ 5.72 µM) | 2 µg/mL (≈ 5.72 µM) |  | 2 µg/mL (≈ 5.72 µM) |  |  | zone of inhibition at 100 µg/disc ([1]; IFO 3232, 24 h, read-out: DIZ): 19 mm; zone of inhibition at 100 µg/disc ([4]; IFO 3060, 24 h, read-out: DIZ): 23 mm; zone of inhibition at 100 µg/disc ([6]; IFO 3007, 24 h, read-out: DIZ): 21 mm; zone of inhibition at 100 µg/disc ([9]; IFO 3448, 24 h, read-out: DIZ): 16 mm; zone of inhibition at 100 µg/disc [17]: 17 mm
4 | COc1ccccc1N1CCN(Cn2nc(C34CC5CC(CC(C5)C3)C4)n(/N=C/c3ccccc3O)c2=S)CC1 | 12 mm | 33 mm | 18 mm | 8 µg/mL (≈ 14.3 µM) | 0.5 µg/mL (≈ 0.895 µM) |  | 2 µg/mL (≈ 3.58 µM) | 28 mm | 0.5 µg/mL (≈ 0.895 µM) | < 10 mm | 25 mm | 
5 | Clc1ccccc1C(c1ccccc1)(c1ccccc1)n1ccnc1 [CLOTRIMAZOLE] |  |  |  |  |  |  |  |  |  |  |  | zone of inhibition at 100 µg/disc [18]: 21 mm; MIC [19]: 2 µg/mL (≈ 5.8 µM)
6 | Oc1ccc(/C=N/n2c(C34CC5CC(CC(C5)C3)C4)nn(CN3CCN(c4ccccc4)CC3)c2=S)cc1 | < 10 mm | 22 mm | 16 mm |  | 4 µg/mL (≈ 7.57 µM) |  | 16 µg/mL (≈ 30.3 µM) | 22 mm | 4 µg/mL (≈ 7.57 µM) | < 10 mm | 19 mm | 

Source: ChEMBL document CHEMBL2424616, “Synthesis and antimicrobial activity of novel 5-(1-adamantyl)-2-aminomethyl-4-substituted-1,2,4-triazoline-3-thiones” (2013)
